# Assay results: ChEMBL document CHEMBL1142954, “Metabolically stabilized benzothiazoles for imaging of amyloid plaques” (J Med Chem, 2007)
# What was measured:
# [1] = Lipophilicity, log P of the compound; format: physicochemical; conditions: octanol/water
# Procedure, shortened: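 Octanol–PBS partition (log Poct/PBS) measured on the N-11C-labeled radiotracers.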
# [2] = system: Mus musculus; assay: Ratio of drug uptake in iv dosed Balb/C mouse brain at 2 to 30 mins; format: ADME, organism-based; conditions: in vivo
# Procedure, shortened: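 Wild-type mice received the 11C-labeled tracers i.v. Brain uptake was measured as %ID/g at 2 and 30 min post-injection, and the 2 min/30 min ratio was taken. Means ± sd, n = 4-5.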
# [3] = system: Plasma; assay: Metabolic stability in Balb/C mouse plasma assessed as radioactivity; format: ADME, cell-free
# [4] = Displacement of [3H]PIB from human A-beta-40 peptide
# Procedure, shortened: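 Competition binding against [3H]PIB using precipitated synthetic Aβ(1-40) peptide aggregates. Ki derived from competition data.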
SMILES,logP [1],Ratio [2],t1/2 [3] [min],Ki [4] [nM]
Cc1cc(-c2nc3ccccc3s2)ccc1N[11CH3],3.36,2.8,7.5,4.4
[11CH3]Nc1ccc(-c2nc3ccccc3s2)cc1F,3.05,3.1,8.4,6.8

# Results, then the compound that gave them:
logP [1],Ratio [2],t1/2 [3] [min],Ki [4] [nM],SMILES
4.18,2.5,7.2,1.3,[11CH3]Nc1ccc(-c2nc3cc(F)ccc3s2)cc1Br
2.81,9.8,22.1,3.4,[11CH3]Nc1ccc(-c2nc3cc(F)ccc3s2)cc1Cl
3.27,2.5,6.8,12.4,[11CH3]Nc1ccc(-c2nc3cc(F)ccc3s2)cc1
2.93,6.3,14.3,8.4,Cc1cc(-c2nc3cc(F)ccc3s2)ccc1N[11CH3]
